In ChEMBL document CHEMBL2074537, “Interaction of 31 beta-lactam antibiotics with the H+/peptide symporter PEPT2: analysis of affinity constants and comparison with PEPT1” (Eur J Pharm Biopharm, 2005) one finds Ki data, which are given here for 29 compounds.

Experiment [1] concerns the target T1, Solute carrier family 15 member 2 (Rattus norvegicus, UniProt Q63424).
T1 sequence (Q63424 whole entry): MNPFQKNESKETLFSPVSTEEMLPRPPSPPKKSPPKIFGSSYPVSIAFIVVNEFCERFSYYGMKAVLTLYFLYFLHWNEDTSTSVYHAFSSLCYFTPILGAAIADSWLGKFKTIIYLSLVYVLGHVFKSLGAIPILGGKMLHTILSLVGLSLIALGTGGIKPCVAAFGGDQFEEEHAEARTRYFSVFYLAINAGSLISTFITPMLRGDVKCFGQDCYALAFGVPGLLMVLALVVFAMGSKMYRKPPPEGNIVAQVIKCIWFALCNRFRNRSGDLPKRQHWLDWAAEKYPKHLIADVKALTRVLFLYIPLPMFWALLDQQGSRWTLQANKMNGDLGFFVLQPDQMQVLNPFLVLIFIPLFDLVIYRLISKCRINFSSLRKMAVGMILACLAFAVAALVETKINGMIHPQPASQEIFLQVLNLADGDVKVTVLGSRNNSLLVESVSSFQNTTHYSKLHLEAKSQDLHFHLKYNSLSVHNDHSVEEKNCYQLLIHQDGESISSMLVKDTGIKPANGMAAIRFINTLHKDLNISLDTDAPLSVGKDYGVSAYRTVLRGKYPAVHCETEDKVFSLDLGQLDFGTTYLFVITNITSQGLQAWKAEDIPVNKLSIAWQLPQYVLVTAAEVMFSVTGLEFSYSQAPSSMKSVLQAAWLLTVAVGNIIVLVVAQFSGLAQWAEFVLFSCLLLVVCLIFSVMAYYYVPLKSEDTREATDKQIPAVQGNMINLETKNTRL
Description: TP_TRANSPORTER: inhibition of Gly-Sar uptake (pH6.0) in SKPT cells. It is filed as functional, cell-based. In outline: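 Rat SKPT renal proximal tubule cells were seeded and used 4 days later. Cells were given ice-cold washes, lysed and counted by scintillation, with protein by Bradford. Non-saturable uptake was taken with 10 mM Gly-Sar.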

In experiment [2] the target is T2, Solute carrier family 15 member 1 (Homo sapiens, UniProt P46059).
T2 sequence (P46059 whole entry): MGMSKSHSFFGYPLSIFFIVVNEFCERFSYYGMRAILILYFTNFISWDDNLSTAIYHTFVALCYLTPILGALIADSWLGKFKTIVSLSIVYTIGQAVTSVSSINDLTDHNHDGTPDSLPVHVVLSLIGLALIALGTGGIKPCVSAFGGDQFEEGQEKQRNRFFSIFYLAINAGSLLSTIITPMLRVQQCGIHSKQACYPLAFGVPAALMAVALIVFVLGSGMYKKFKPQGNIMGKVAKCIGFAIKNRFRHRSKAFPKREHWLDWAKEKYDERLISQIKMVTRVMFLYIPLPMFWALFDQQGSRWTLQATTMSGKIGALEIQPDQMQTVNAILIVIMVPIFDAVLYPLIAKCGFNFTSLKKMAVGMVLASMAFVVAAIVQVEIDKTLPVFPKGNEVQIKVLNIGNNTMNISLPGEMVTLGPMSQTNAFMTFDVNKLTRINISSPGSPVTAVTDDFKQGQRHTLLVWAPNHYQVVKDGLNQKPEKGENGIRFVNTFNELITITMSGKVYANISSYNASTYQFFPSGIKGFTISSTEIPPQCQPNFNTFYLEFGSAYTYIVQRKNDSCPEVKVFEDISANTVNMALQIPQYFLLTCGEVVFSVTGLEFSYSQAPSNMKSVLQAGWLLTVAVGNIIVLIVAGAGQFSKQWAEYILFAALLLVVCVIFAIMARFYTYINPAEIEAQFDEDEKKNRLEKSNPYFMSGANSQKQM
Description: TP_TRANSPORTER: inhibition of Gly-Sar uptake (pH6.0) in Caco-2 cells. The format is functional, cell-based.

The structures appear in SMILES notation. pKi: −log10 of the molar value. Where “and” joins values, the source holds several entries; their conditions need not be identical. Identical values can stand only once.

With `CC1(C)S[C@@H]2[C@H](N)C(=O)N2[C@H]1C(=O)O`, the pKi in experiment [1] is 1.72; in experiment [2], less than 1.52.
The corresponding values for `CC(=O)OCC1=C(C(=O)O)N2C(=O)[C@@H](N)[C@H]2SC1` are 2.31 and less than 2.00.
The corresponding values for `CO/N=C(\C(=O)N[C@@H]1C(=O)N2C(C(=O)[O-])=C(C[N+]3(C)CCCC3)CS[C@H]12)c1csc(N)n1` are 1.94 and less than 1.52.
For the compound `CC1(C)S[C@@H]2[C@H](NC(=O)[C@H](N)c3ccc(O)cc3)C(=O)N2[C@H]1C(=O)O` [AMOXICILLIN], the pKi is 3.37 in experiment [1] and less than 2.00 in experiment [2].
With `N[C@@H](C(=O)N[C@@H]1C(=O)N2C(C(=O)O)=C(Cl)CS[C@H]12)c1ccccc1` [CEFACLOR ANHYDROUS], the negative-log Ki (pKi) in experiment [2] is less than 2.00.
The same measure, in the same setting: as for `CC1=C(C(=O)O)N2C(=O)[C@@H](NC(=O)[C@H](N)c3ccc(O)cc3)[C@H]2SC1` [CEFADROXIL], the figure is 2.14.
Take `Cn1nnnc1SCC1=C(C(=O)O)N2C(=O)[C@@H](NC(=O)[C@H](O)c3ccccc3)[C@H]2SC1` [CEFAMANDOLE]: the pKi in experiment [1] was 2.55; in experiment [2], 2.09.
As for `C=CC1=C(C(=O)O)N2C(=O)[C@@H](NC(=O)/C(=N\OCC(=O)O)c3csc(N)n3)[C@H]2SC1` [CEFIXIME], the pKi is 2.59 in experiment [1] and 1.92 in experiment [2].
The corresponding values for `CO[C@@]1(NC(=O)CSCC#N)C(=O)N2C(C(=O)O)=C(CSc3nnnn3C)CS[C@@H]21` [CEFMETAZOLE] are 2.37 and 1.55.
The corresponding values for `CO/N=C(\C(=O)N[C@@H]1C(=O)N2C(C(=O)O)=C(CSc3nc(C)c(CC(=O)O)s3)CS[C@H]12)c1csc(N)n1` [CEFODIZIME] are 2.05 and 1.66.
Take `CO/N=C(\C(=O)N[C@@H]1C(=O)N2C(C(=O)O)=C(COC(C)=O)CS[C@H]12)c1csc(N)n1` [CEFOTAXIME]: the figures for the pKi in experiment [1] and in experiment [2] were 1.70 and less than 1.52, respectively.
The corresponding values for `CO/N=C(\C(=O)N[C@@H]1C(=O)N2C(C(=O)[O-])=C(C[n+]3cccc4c3CCC4)CS[C@H]12)c1csc(N)n1` [CEFPIROME] are 2.02 and less than 1.52.
As to `NC(=O)c1cc[n+](CC2=C(C(=O)O)N3C(=O)[C@@H](NC(=O)[C@@H](c4ccccc4)S(=O)(=O)[O-])[C@H]3SC2)cc1` [CEFSULODIN], the pKi in experiment [1] and in experiment [2] was less than 1.52 throughout.
`CC(C)(O/N=C(\C(=O)N[C@@H]1C(=O)N2C(C(=O)[O-])=C(C[n+]3ccccc3)CS[C@H]12)c1csc(N)n1)C(=O)O` [CEFTAZIDIME]: the pKi in experiment [1] and in experiment [2] was less than 2.00 throughout.
For the compound `Nc1nc(/C(=C/CC(=O)O)C(=O)N[C@@H]2C(=O)N3C(C(=O)O)=CCS[C@H]23)cs1` [CEFTIBUTEN], the results for the pKi in experiment [1] and in experiment [2] were 3.55 and 3.47, respectively.
Consider `CO/N=C(\C(=O)N[C@@H]1C(=O)N2C(C(=O)O)=C(CSc3nc(=O)c(=O)[nH]n3C)CS[C@H]12)c1csc(N)n1` [CEFTRIAXONE], for which the pKi in experiment [1] is less than 1.70; in experiment [2], less than 1.52.
In the case of `CO/N=C(\C(=O)N[C@@H]1C(=O)N2C(C(=O)O)=C(COC(N)=O)CS[C@H]12)c1ccco1` [CEFUROXIME], the pKi in experiment [1] is < 5.52 and 1.90; in experiment [2], < 2.30 and 1.59.
`CC1=C(C(=O)O)N2C(=O)[C@@H](NC(=O)[C@H](N)c3ccccc3)[C@H]2SC1` [CEPHALEXIN ANHYDROUS] had a pKi in experiment [1] of 4.12.
Take `O=C(Cc1cccs1)N[C@@H]1C(=O)N2C(C(=O)[O-])=C(C[n+]3ccccc3)CS[C@H]12` [CEPHALORIDINE]: the values for the pKi in experiment [1] and in experiment [2] were 2.07 and less than 1.52, respectively.
As for `CC(=O)OCC1=C(C(=O)O)N2C(=O)[C@@H](NC(=O)Cc3cccs3)[C@H]2SC1` [CEPHALOTHIN], the values for the pKi in experiment [1] and in experiment [2] were 2.08 and less than 2.00, respectively.
In the case of `CC(=O)OCC1=C(C(=O)O)N2C(=O)[C@@H](NC(=O)CSc3ccncc3)[C@H]2SC1` [CEPHAPIRIN], the pKi in experiment [1] and in experiment [2] was less than 2.00 in each case.
Consider `CC1=C(C(=O)O)N2C(=O)[C@@H](NC(=O)[C@H](N)C3=CCC=CC3)[C@H]2SC1` [CEPHRADINE], for which the pKi in experiment [1] was 4.19; in experiment [2], 2.01.
As for `Cc1onc(-c2ccccc2Cl)c1C(=O)N[C@@H]1C(=O)N2[C@@H]1SC(C)(C)[C@@H]2C(=O)O` [CLOXACILLIN], the pKi in experiment [1] is 3.02; in experiment [2], 2.52.
The matching figures for `CC1(C)S[C@@H]2[C@H](NC(=O)C3(N)CCCCC3)C(=O)N2[C@H]1C(=O)O` [CYCLACILLIN]: 4.36 and 3.30.
Turning to `Cc1onc(-c2c(Cl)cccc2Cl)c1C(=O)N[C@@H]1C(=O)N2[C@@H]1SC(C)(C)[C@@H]2C(=O)O` [DICLOXACILLIN], the pKi in experiment [1] is 3.38; in experiment [2] it was 2.14.
For `C=N[C@@H](C(=O)N[C@@H]1C(=O)N2[C@@H]1SC(C)(C)[C@@H]2C(=O)O)c1ccccc1` [METAMPICILLIN], the pKi was 3.14 in experiment [1] and 1.90 in experiment [2].
The matching figures for `CO[C@@]1(NC(=O)C(C(=O)O)c2ccc(O)cc2)C(=O)N2C(C(=O)O)=C(CSc3nnnn3C)CO[C@@H]21` (some centres undefined) [MOXALACTAM]: 4.06 and 1.91.
Consider `Cc1onc(-c2ccccc2)c1C(=O)N[C@@H]1C(=O)N2[C@@H]1SC(C)(C)[C@@H]2C(=O)O` [OXACILLIN], for which the results for the pKi in experiment [1] and in experiment [2] were 2.48 and 1.92, respectively.
In experiment [2], `CC1(C)S[C@@H]2[C@H](NC(=O)Cc3ccccc3)C(=O)N2[C@H]1C(=O)O` [PENICILLIN G] showed a pKi of less than 1.52.
